Source: ChEMBL document CHEMBL1123038, “Potential neuroleptic agents. 3. Chemistry and antidopaminergic properties of substituted 6-methoxysalicylamides” (J Med Chem, 1985)

Legend:
Format in all cases: functional
Settings in all cases: ip
Rattus norvegicus [1] = assay: Compound was evaluated in vivo for antagonist activity against apomorphine induced behavioral syndrome such as Hyperactivity in rat after intraperitoneal administration; activity value ranges from 1.58-1.78
Rattus norvegicus [2] = assay: Compound was evaluated in vivo its antagonist activity against apomorphine induced behavioral syndrome such as Stereotypy in rat after intraperitoneal administration; activity value ranges from 2.82-3.02
Outline: (§1)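 Male Sprague-Dawley rats (275–325 g) got compound ip (saline, or acetic acid/distilled water vehicle) 60 min ahead of sc apomorphine 1 mg/kg given into the neck. Stereotypy strength was scored 5, 20, 40 and 60 min after apomorphine. […] It was computed by Theil's method with Sen tie correction, using 5–6+ dose levels and 6–8 animals per dose.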

Rattus norvegicus [3] = assay: Compound was evaluated in vivo its antagonist activity against apomorphine induced behavioral syndrome such as Stereotypy in rat after intraperitoneal administration; activity value ranges from 0.24-0.25; outline: as §1
Rattus norvegicus [4] = assay: Compound was evaluated in vivo for antagonist activity against apomorphine induced behavioral syndrome such as Hyperactivity in rat after intraperitoneal administration; activity value ranges from 0.11-0.13
Outline: (§2)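 Male Sprague-Dawley rats (275–325 g) received test compound ip (in saline, or acetic acid plus distilled water) 60 min before apomorphine 1 mg/kg sc into the neck. Behaviour was scored at 5, 20, 40 and 60 min after apomorphine.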

Rattus norvegicus [5] = assay: Compound was evaluated in vivo for antagonist activity against apomorphine induced behavioral syndrome such as Hyperactivity in rat after intraperitoneal administration; activity value ranges from 0.45-0.49
Rattus norvegicus [6] = assay: Compound was evaluated in vivo its antagonist activity against apomorphine induced behavioral syndrome such as Stereotypy in rat after intraperitoneal administration; activity value ranges from 0.56-0.95; outline: as §1
Rattus norvegicus [7] = assay: Compound was evaluated in vivo its antagonist activity against apomorphine induced behavioral syndrome such as Stereotypy in rat after intraperitoneal administration; activity value ranges from 15.1-15.8; outline: as §1
Rattus norvegicus [8] = assay: Compound was evaluated in vivo for antagonist activity against apomorphine induced behavioral syndrome such as Hyperactivity in rat after intraperitoneal administration; activity value ranges from 2.7-3.8
Rattus norvegicus [9] = assay: Compound was evaluated in vivo its antagonist activity against apomorphine induced behavioral syndrome such as Stereotypy in rat after intraperitoneal administration; activity value ranges from 0.65-0.66; outline: as §1
Rattus norvegicus [10] = assay: Compound was evaluated in vivo for antagonist activity against apomorphine induced behavioral syndrome such as Hyperactivity in rat after intraperitoneal administration; activity value ranges from 0.42-0.43
Rattus norvegicus [11] = assay: Compound was evaluated in vivo its antagonist activity against apomorphine induced behavioral syndrome such as Stereotypy in rat after intraperitoneal administration; activity value ranges from 6.5-6.8; outline: as §1
Rattus norvegicus [12] = assay: Compound was evaluated in vivo for antagonist activity against apomorphine induced behavioral syndrome such as Hyperactivity in rat after intraperitoneal administration; activity value ranges from 6.0-6.2
Rattus norvegicus [13] = assay: Compound was evaluated in vivo for antagonist activity against apomorphine induced behavioral syndrome such as Hyperactivity in rat after intraperitoneal administration; activity value ranges from 5.2-6.9
Rattus norvegicus [14] = assay: Compound was evaluated in vivo its antagonist activity against apomorphine induced behavioral syndrome such as Stereotypy in rat after intraperitoneal administration; activity value ranges from 2.4-2.7; outline: as §1
Rattus norvegicus [15] = assay: Compound was evaluated in vivo for antagonist activity against apomorphine induced behavioral syndrome such as Hyperactivity in rat after intraperitoneal administration; activity value ranges from 0.65-0.85
Rattus norvegicus [16] = assay: Compound was evaluated in vivo for antagonist activity against apomorphine induced behavioral syndrome such as Hyperactivity in rat after intraperitoneal administration; activity value ranges from 0.054-0.055
Rattus norvegicus [17] = assay: Compound was evaluated in vivo its antagonist activity against apomorphine induced behavioral syndrome such as Stereotypy in rat after intraperitoneal administration; activity value ranges from 0.30-0.33; outline: as §1
Rattus norvegicus [18] = assay: Compound was evaluated in vivo its antagonist activity against apomorphine induced behavioral syndrome such as Stereotypy in rat after intraperitoneal administration activity value ranges from 0.81-0.95; outline: as §1
Rattus norvegicus [19] = assay: Compound was evaluated in vivo for antagonist activity against apomorphine induced behavioral syndrome such as Hyperactivity in rat after intraperitoneal administration; activity value ranges from 0.19-0.20
Rattus norvegicus [20] = assay: Compound was evaluated in vivo its antagonist activity against apomorphine induced behavioral syndrome such as Stereotypy in rat after intraperitoneal administration
Rattus norvegicus [21] = assay: Compound was evaluated in vivo for antagonist activity against apomorphine induced behavioral syndrome such as Hyperactivity in rat after intraperitoneal administration; activity value ranges from 0.27-0.35; outline: as §2
Rattus norvegicus [22] = assay: Compound was evaluated in vivo for antagonist activity against apomorphine induced behavioral syndrome such as Hyperactivity in rat after intraperitoneal administration; activity value ranges from 0.14-0.18
Rattus norvegicus [23] = assay: Compound was evaluated in vivo its antagonist activity against apomorphine induced behavioral syndrome such as Stereotypy in rat after intraperitoneal administration; activity value ranges from 0.74-0.87; outline: as §1
Rattus norvegicus [24] = assay: Compound was evaluated in vivo for antagonist activity against apomorphine induced behavioral syndrome such as Hyperactivity in rat after intraperitoneal administration; activity value ranges from 1.15-1.26
Rattus norvegicus [25] = assay: Compound was evaluated in vivo its antagonist activity against apomorphine induced behavioral syndrome such as Stereotypy in rat after intraperitoneal administration; activity value ranges from 0.89-1.02; outline: as §1
Rattus norvegicus [26] = assay: Compound was evaluated in vivo its antagonist activity against apomorphine induced behavioral syndrome such as Stereotypy in rat after intraperitoneal administration; activity value ranges from 1.8-2.2; outline: as §1
Rattus norvegicus [27] = assay: Compound was evaluated in vivo for antagonist activity against apomorphine induced behavioral syndrome such as Hyperactivity in rat after intraperitoneal administration; activity value ranges from 0.46-0.49
Rattus norvegicus [28] = assay: Compound was evaluated in vivo its antagonist activity against apomorphine induced behavioral syndrome such as Stereotypy in rat after intraperitoneal administration; activity value ranges from 7.6-8.3; outline: as §1
Rattus norvegicus [29] = assay: Compound was evaluated in vivo for antagonist activity against apomorphine induced behavioral syndrome such as Hyperactivity in rat after intraperitoneal administration; activity value ranges from 0.36-0.43
Rattus norvegicus [30] = assay: Compound was evaluated in vivo its antagonist activity against apomorphine induced behavioral syndrome such as Stereotypy in rat after intraperitoneal administration; activity value ranges from 0.52-0.55; outline: as §1
Rattus norvegicus [31] = assay: Compound was evaluated in vivo for antagonist activity against apomorphine induced behavioral syndrome such as Hyperactivity in rat after intraperitoneal administration; activity value ranges from 0.11-0.16
Rattus norvegicus [32] = assay: Compound was evaluated in vivo its antagonist activity against apomorphine induced behavioral syndrome such as Stereotypy in rat after intraperitoneal administration; activity value ranges from 2.0-2.0; outline: as §1
Rattus norvegicus [33] = assay: Compound was evaluated in vivo for antagonist activity against apomorphine induced behavioral syndrome such as Hyperactivity in rat after intraperitoneal administration; activity value ranges from 1.07-1.15
Rattus norvegicus [34] = assay: Compound was evaluated in vivo for antagonist activity against apomorphine induced behavioral syndrome such as Hyperactivity in rat after intraperitoneal administration; activity value ranges from 0.78-1.07
Rattus norvegicus [35] = assay: Compound was evaluated in vivo its antagonist activity against apomorphine induced behavioral syndrome such as Stereotypy in rat after intraperitoneal administration; activity value ranges from 13.8-14.1; outline: as §1

`CCN1CCC[C@H]1CNC(=O)c1c(OC)ccc(Br)c1O` (stereo in doubt; 26) gave an ED50 (Rattus norvegicus [1]) of 0.055 µmol/kg and an ED50 (Rattus norvegicus [2]) of 0.32 µmol/kg.

`CCc1ccc(OC)c(C(=O)NC[C@@H]2CCCN2CC)c1O` was tested, and the ED50 (Rattus norvegicus [3]) was 0.25 µmol/kg and the ED50 (Rattus norvegicus [4]) was 0.12 µmol/kg.

In the case of `CCc1ccc(O)c(C(=O)NC[C@@H]2CCCN2CC)c1OC`, the ED50 (Rattus norvegicus [5]) is reported as 0.47 µmol/kg and the ED50 (Rattus norvegicus [6]) is reported as 0.79 µmol/kg.

Work on `CCCN1CCC[C@H]1CNC(=O)c1c(OC)ccc(Br)c1OC` yielded an ED50 (Rattus norvegicus [7]) of 15.5 µmol/kg and an ED50 (Rattus norvegicus [8]) of 3.4 µmol/kg.

For `CCCN1CCC[C@H]1CNC(=O)c1c(OC)ccc(Br)c1O`, the ED50 (Rattus norvegicus [9]) was 0.66 µmol/kg and the ED50 (Rattus norvegicus [10]) was 0.43 µmol/kg.

In the case of `CCN1CCC[C@H]1CNC(=O)c1c(O)ccc(Br)c1OC`, the ED50 (Rattus norvegicus [11]) is reported as 6.6 µmol/kg and the ED50 (Rattus norvegicus [12]) is reported as 6.2 µmol/kg.

`CCN1CCC[C@H]1CNC(=O)c1c(OC)ccc(Cl)c1OC` was tested, and the ED50 (Rattus norvegicus [13]) was 6.3 µmol/kg.

Work on `CCN1CCC[C@H]1CNC(=O)c1c(O)ccc(Cl)c1OC` yielded an ED50 (Rattus norvegicus [14]) of 2.5 µmol/kg and an ED50 (Rattus norvegicus [15]) of 0.78 µmol/kg.

With `CCN1CCC[C@H]1CNC(=O)c1c(OC)ccc(Br)c1O` (stereo in doubt; 11) the ED50 (Rattus norvegicus [16]) was 0.055 µmol/kg and the ED50 (Rattus norvegicus [17]) was 0.32 µmol/kg.

For `CCN1CCC[C@H]1CNC(=O)c1c(OC)ccc(Cl)c1O`, the ED50 (Rattus norvegicus [18]) was 0.87 µmol/kg and the ED50 (Rattus norvegicus [19]) was 0.2 µmol/kg.

With `O=C(CCCN1CCC(O)(c2ccc(Cl)cc2)CC1)c1ccc(F)cc1` [HALOPERIDOL] the ED50 (Rattus norvegicus [20]) was 0.27 µmol/kg and the ED50 (Rattus norvegicus [21]) was 0.29 µmol/kg.

With `CCCc1ccc(OC)c(C(=O)NC[C@@H]2CCCN2CC)c1O` the ED50 (Rattus norvegicus [22]) was 0.16 µmol/kg and the ED50 (Rattus norvegicus [23]) was 0.79 µmol/kg.

With `CCN1CCC[C@H]1CNC(=O)c1c(OC)ccc(C)c1O` the ED50 (Rattus norvegicus [24]) was 1.23 µmol/kg and the ED50 (Rattus norvegicus [25]) was 0.95 µmol/kg.

In the case of `CCOc1c(Br)ccc(OC)c1C(=O)NC[C@@H]1CCCN1CC`, the ED50 (Rattus norvegicus [26]) is reported as 1.9 µmol/kg and the ED50 (Rattus norvegicus [27]) is reported as 0.47 µmol/kg.

`CCN1CCC[C@H]1CNC(=O)c1c(O)cccc1OC` gave an ED50 (Rattus norvegicus [28]) of 7.8 µmol/kg and an ED50 (Rattus norvegicus [29]) of 0.4 µmol/kg.

Compound `CCN1CCC[C@H]1CNC(=O)c1c(OC)ccc(I)c1O` [IOLOPRIDE] has an ED50 (Rattus norvegicus [30]) of 0.54 µmol/kg and an ED50 (Rattus norvegicus [31]) of 0.15 µmol/kg.

Compound `CCN1CCC[C@H]1CNC(=O)c1c(OC)ccc(I)c1OC` has an ED50 (Rattus norvegicus [32]) of 2.1 µmol/kg and an ED50 (Rattus norvegicus [33]) of 1.12 µmol/kg.

`CCc1ccc(OC)c(C(=O)NC[C@@H]2CCCN2CC)c1OC` showed an ED50 (Rattus norvegicus [34]) of 0.95 µmol/kg and an ED50 (Rattus norvegicus [35]) of 14.1 µmol/kg.
